Series [1] deals with T1, cAMP and cAMP-inhibited cGMP 3',5'-cyclic phosphodiesterase 10A (Homo sapiens, UniProt Q9Y233). Description: Inhibition of human PDE10A (amino acids 14 to 779) using [3H]-labelled cyclic nucleotide as substrate after 1 hr b beta counting. In a few lines:
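PDE10A expressed in baculovirus-infected Sf9 cells (27 °C, harvested at 72 h), lysed in Tris/MgCl2/triton buffer and partially purified on Q sepharose. Reactions contained enzyme sufficient to convert 20–25% of substrate, 50 mM HEPES pH 7.6, 10 mM MgCl2, 0.02% Tween20, 0.1 mg/ml BSA, 3H-cAMP at 5 nM final and varying inhibitor levels. Signal was counted by Microbeta, activity was normalized to an uninhibited control (100%), and IC50 values were derived.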

Series [2] concerns the target Dual specificity calcium/calmodulin-dependent 3',5'-cyclic nucleotide phosphodiesterase 1C (Homo sapiens) (UniProt Q14123). Briefly: Inhibition of PDE1C (unknown origin) at 10 uM.
Series [3] has as its target cGMP-dependent 3',5'-cyclic phosphodiesterase (Homo sapiens) (UniProt O00408). Briefly: Inhibition of PDE2A (unknown origin) at 10 uM.
Series [4] concerns the target cGMP-inhibited 3',5'-cyclic phosphodiesterase 3A (Homo sapiens) (UniProt Q14432). Briefly: Inhibition of PDE3A (unknown origin) at 10 uM.
Series [5] addresses 3',5'-cyclic-AMP phosphodiesterase 4D (Homo sapiens) (UniProt Q08499). Description: Inhibition of PDE4D (unknown origin) at 10 uM.
Series [6] deals with cGMP-specific 3',5'-cyclic phosphodiesterase (Homo sapiens) (UniProt O76074). Description: Inhibition of PDE5A (unknown origin) at 10 uM.
Series [7] deals with 3',5'-cyclic-AMP phosphodiesterase 7B (Homo sapiens) (UniProt Q9NP56). Description: Inhibition of PDE7B (unknown origin) at 10 uM.
Series [8] deals with High affinity cAMP-specific and IBMX-insensitive 3',5'-cyclic phosphodiesterase 8A (Homo sapiens) (UniProt O60658). Description: Inhibition of PDE8A (unknown origin) at 10 uM.
The target in series [9] is High affinity cGMP-specific 3',5'-cyclic phosphodiesterase 9A (Homo sapiens) (UniProt O76083). Briefly: Inhibition of PDE9A (unknown origin) at 10 uM.
Series [10] concerns the target T1, cAMP and cAMP-inhibited cGMP 3',5'-cyclic phosphodiesterase 10A. Briefly: Inhibition of PDE10A (unknown origin) at 10 uM.
The target in series [11] is Dual 3',5'-cyclic-AMP and -GMP phosphodiesterase 11A (Homo sapiens) (UniProt Q9HCR9). Briefly: Inhibition of PDE11A (unknown origin) at 2 uM.
The next series concerns MDCK. Description: Apparent permeability across apical to basolateral side in MDCK cells expressing MDR1 (unknown origin). Details: unit not given here. Particulars: dog.
The target of series [12] is T1, cAMP and cAMP-inhibited cGMP 3',5'-cyclic phosphodiesterase 10A. Briefly: Inhibition of PDE10A (unknown origin) at 2 uM.
The target of series [13] is Dual 3',5'-cyclic-AMP and -GMP phosphodiesterase 11A (Homo sapiens) (UniProt Q9HCR9). Description: Inhibition of PDE11A (unknown origin) at 10 uM.

T1 sequence (Q9Y233 whole entry, the tested form may be a part): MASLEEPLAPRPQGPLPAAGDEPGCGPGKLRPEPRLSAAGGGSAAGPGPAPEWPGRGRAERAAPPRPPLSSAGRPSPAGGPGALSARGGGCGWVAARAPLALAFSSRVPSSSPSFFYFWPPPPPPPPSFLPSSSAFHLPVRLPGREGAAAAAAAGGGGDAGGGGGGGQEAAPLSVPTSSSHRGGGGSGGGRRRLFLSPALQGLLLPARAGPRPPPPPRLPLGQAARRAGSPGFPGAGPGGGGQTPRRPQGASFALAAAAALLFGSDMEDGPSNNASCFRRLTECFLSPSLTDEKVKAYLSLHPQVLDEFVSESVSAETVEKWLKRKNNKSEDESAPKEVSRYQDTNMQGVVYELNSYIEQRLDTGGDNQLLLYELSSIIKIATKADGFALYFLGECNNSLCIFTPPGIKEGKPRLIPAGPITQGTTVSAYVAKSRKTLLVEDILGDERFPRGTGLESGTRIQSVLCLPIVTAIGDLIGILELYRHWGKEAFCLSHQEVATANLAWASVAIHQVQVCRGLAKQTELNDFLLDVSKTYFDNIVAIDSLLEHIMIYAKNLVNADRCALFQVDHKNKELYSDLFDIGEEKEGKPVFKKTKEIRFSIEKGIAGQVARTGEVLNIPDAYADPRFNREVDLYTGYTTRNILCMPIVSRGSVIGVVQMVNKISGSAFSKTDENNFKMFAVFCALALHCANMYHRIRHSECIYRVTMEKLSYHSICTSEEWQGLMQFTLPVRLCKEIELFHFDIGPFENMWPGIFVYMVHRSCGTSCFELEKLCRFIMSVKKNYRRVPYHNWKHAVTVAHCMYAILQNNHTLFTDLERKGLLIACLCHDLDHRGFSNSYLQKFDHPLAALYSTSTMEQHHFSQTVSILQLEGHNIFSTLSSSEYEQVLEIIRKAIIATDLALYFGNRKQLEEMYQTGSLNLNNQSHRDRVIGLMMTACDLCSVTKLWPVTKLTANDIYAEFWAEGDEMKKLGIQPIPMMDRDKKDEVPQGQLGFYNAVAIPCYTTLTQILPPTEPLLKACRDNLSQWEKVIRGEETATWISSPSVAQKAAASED
Sequence of 3',5'-cyclic-AMP phosphodiesterase 4D (Homo sapiens) (Q08499 whole entry): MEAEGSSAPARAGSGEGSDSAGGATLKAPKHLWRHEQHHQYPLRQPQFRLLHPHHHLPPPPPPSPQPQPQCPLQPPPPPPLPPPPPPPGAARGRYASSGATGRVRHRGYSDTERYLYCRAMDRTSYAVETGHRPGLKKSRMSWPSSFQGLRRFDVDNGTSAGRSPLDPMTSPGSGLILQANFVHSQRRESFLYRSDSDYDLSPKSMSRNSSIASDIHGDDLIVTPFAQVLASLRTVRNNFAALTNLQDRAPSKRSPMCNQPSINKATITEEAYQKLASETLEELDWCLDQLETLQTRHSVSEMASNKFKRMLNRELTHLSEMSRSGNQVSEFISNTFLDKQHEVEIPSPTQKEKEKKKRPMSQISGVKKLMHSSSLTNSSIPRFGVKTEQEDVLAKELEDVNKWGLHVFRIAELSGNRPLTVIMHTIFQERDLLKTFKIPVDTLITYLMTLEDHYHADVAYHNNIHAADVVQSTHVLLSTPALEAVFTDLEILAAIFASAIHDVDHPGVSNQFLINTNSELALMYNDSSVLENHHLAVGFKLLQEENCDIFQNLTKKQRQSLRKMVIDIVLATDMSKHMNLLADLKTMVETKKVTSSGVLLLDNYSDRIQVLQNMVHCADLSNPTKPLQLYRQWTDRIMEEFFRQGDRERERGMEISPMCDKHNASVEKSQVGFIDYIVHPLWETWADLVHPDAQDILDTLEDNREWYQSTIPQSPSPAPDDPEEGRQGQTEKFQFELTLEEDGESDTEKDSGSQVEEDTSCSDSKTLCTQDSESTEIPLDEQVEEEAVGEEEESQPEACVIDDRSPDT
Sequence of cGMP-dependent 3',5'-cyclic phosphodiesterase (Homo sapiens) (O00408 whole entry): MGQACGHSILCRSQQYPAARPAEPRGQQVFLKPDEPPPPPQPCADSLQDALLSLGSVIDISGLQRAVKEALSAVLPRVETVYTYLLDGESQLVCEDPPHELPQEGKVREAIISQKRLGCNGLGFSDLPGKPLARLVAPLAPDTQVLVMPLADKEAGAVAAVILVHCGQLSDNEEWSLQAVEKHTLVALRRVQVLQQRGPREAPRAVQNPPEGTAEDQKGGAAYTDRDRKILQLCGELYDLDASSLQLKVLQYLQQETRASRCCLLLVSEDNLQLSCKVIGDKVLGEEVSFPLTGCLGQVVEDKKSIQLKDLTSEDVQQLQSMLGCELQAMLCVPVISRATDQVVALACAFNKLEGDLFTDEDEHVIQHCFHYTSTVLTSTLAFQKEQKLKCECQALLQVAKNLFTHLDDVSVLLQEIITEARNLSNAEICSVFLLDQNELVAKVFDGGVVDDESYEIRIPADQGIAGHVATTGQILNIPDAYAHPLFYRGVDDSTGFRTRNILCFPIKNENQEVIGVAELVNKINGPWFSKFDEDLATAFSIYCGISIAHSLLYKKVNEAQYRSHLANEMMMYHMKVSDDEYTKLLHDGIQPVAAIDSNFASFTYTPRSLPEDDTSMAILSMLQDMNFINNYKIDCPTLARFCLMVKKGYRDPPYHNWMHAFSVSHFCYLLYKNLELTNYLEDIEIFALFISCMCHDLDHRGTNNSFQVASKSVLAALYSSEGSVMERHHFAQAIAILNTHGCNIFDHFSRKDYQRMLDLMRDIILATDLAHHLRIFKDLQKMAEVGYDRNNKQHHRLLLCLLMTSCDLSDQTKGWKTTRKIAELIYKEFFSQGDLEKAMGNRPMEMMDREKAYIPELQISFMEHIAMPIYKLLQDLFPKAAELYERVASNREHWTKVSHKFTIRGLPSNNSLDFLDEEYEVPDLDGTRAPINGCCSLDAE
Sequence of High affinity cAMP-specific and IBMX-insensitive 3',5'-cyclic phosphodiesterase 8A (Homo sapiens) (O60658 whole entry): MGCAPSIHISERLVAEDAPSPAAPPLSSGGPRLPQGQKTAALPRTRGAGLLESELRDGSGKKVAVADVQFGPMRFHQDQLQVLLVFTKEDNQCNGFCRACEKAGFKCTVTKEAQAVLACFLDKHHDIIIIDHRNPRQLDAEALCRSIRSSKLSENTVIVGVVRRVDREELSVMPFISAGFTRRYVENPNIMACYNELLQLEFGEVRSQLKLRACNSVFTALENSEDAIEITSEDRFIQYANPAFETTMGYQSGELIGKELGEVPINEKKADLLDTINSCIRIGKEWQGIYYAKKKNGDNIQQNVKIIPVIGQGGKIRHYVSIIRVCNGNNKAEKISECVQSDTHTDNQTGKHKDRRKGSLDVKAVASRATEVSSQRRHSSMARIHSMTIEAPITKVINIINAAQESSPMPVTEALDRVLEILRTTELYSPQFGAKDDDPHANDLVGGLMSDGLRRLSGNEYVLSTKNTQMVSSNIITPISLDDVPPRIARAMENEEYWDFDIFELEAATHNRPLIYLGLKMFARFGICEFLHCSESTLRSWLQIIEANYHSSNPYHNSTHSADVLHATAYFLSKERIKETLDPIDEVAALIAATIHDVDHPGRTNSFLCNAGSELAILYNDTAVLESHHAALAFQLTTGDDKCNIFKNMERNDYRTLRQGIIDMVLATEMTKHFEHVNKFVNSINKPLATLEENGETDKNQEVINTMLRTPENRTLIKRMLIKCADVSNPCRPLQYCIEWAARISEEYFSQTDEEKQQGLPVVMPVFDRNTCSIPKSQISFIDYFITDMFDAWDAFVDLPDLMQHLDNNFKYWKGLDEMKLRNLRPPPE
Sequence of High affinity cGMP-specific 3',5'-cyclic phosphodiesterase 9A (Homo sapiens) (O76083 whole entry): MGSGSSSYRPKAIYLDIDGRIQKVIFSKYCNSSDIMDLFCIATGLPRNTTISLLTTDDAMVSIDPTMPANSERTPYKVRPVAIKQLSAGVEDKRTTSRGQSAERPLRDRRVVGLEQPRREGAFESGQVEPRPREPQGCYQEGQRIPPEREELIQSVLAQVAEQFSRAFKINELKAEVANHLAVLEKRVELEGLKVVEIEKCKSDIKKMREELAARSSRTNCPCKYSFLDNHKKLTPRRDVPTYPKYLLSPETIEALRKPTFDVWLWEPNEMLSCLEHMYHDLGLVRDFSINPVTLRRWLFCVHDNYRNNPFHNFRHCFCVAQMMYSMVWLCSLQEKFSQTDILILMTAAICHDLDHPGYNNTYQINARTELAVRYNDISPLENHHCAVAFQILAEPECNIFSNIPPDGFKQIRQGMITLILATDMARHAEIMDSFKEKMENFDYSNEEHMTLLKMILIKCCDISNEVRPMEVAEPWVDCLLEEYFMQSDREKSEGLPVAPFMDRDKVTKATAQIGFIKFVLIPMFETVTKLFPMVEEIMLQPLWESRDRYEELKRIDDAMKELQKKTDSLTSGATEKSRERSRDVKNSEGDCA
Sequence of 3',5'-cyclic-AMP phosphodiesterase 7B (Homo sapiens) (Q9NP56 whole entry): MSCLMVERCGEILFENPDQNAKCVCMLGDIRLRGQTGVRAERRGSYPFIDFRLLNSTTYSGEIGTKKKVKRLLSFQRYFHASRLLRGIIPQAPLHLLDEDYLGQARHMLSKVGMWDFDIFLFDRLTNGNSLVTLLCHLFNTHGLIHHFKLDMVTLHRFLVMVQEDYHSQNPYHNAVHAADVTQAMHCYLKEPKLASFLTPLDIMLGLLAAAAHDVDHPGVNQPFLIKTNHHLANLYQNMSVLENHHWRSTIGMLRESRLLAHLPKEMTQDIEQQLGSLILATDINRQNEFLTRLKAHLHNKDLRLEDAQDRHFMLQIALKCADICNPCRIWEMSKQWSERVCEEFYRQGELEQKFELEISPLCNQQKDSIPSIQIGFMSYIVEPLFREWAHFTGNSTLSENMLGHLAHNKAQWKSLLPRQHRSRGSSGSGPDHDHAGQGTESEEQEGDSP

Broadly, the IC50 is the point on the concentration scale where inhibition reaches its midpoint. In general, inhibition refers to the drop in the measured response relative to a control, in per cent. In [1], `Cc1cc2c3ccccc3cc(CCc3nc4ccccc4n3C)n2n1` returned an IC50 of 1000 nM. The inhibition in [2] is -7%; in series [3] it was 8%; in series [4], 15%; in [5], 11%; in series [6], 20%; in series [7], 11%. Besides, the inhibition in series [8] was 36%; in series [9] it was 10%; in series [10], 77%; in [11], 12%. For the same molecule, the “Papp A-B” value in the series with MDCK is given as 1.1.

Consider `Cc1cc2c3cnccc3cc(CCc3nc4ccccc4n3C)n2n1`, for which, in [1], the IC50 came to 480 nM. The inhibition is 10% in [2]; 54% in series [3]; 30% in [4]; 15% in series [5]; 39% in series [6]; -3% in series [7]. The inhibition in [8] was found to be 46%; in [9], 15%; in series [12], 79%; in series [13], 1%.

The molecule `Cc1cc2c3ccccc3cc(CCc3nc(-c4ccccc4)cn3C)n2n1` showed a half-maximal inhibitory concentration (IC50) in [1] of 900 nM. Moreover, the inhibition in [2] was -1%; in [3], 14%; in series [4] it was 20%; in [5] it was 12%; in series [7], 13%; in [8], 17%. Also, the inhibition is 72% in series [10] and 13% in series [11]. In the series on MDCK, the “Papp A-B” value was 3.1.

`Cc1cc2c3ccncc3cc(CCc3nc(-c4ccccc4)cn3C)n2n1` gave an IC50 in series [1] of 40 nM. The inhibition was 24% in series [2]; 17% in series [3]; 49% in series [4]; 68% in [5]; 59% in series [6]; 53% in series [7]. In addition, the inhibition in [8] was determined as 37%; in series [9] it was 12%; in series [10], 102%; in series [11] it was 37%. Moreover, in the series with MDCK, the “Papp A-B” value is 11.7.

In turn, `CCOC(=O)c1cc2c3cccnc3cc(CCc3nc(-c4ccccc4)cn3C)n2n1` gave an IC50 in [1] of 220 nM. Moreover, the inhibition in series [3] was 44%; in [4] it was 13%; in series [5], 45%; in [6] it was 13%; in series [7], -4%; in series [8] it was 46%. Also, the inhibition in [9] came out at 20%; in series [12], 88%; in series [13], 7%.

In [1], `Cc1cc2c3cnccc3cc(CCc3nc(-c4ccccc4)cn3C)n2n1` gave an IC50 of 55 nM. The inhibition stood at 11% in series [2]; 20% in [3]; 13% in [4]; 25% in series [5]; 15% in [6]; 41% in [7]. Besides, the inhibition came out at 25% in series [8], 53% in series [9], 100% in series [12] and 7% in series [13].

`Cc1cc2c3cccnc3cc(CCc3nc(-c4ccccc4)cn3C)n2n1` displayed an IC50 in series [1] of 40 nM. For the same molecule, the inhibition in series [2] worked out at 15%; in series [3], 28%; in [4] it was 5%; in [5], 38%; in series [6] it was 35%; in [7], 18%. The inhibition worked out at 16% in series [8], 5% in series [9], 102% in [12] and 34% in series [13].

As to `CCOC(=O)c1cc2c3cccnc3cc(CCc3nc4ccccc4n3C)n2n1`, the IC50 in series [1] is 1300 nM. Also, the inhibition in series [2] amounted to 27%; in series [3], 20%; in [4] it was 1%; in series [5], 24%; in [6] it was 38%; in series [7], 17%. Moreover, the inhibition in series [8] is -6%; in series [9], -2%; in series [12], 73%; in series [13], 10%.

On to `Cc1cc2c3cccnc3cc(CCc3nc4ccccc4n3C)n2n1`, for which the IC50 in [1] came out at 170 nM. For the same molecule, the inhibition was found to be 28% in series [2]; 55% in series [3]; 16% in series [4]; 23% in series [5]; 67% in series [6]; 27% in series [7]. Also, the inhibition stood at 13% in series [8], 21% in [9], 93% in [12] and 43% in [13].

In [1], `Cn1cc(-c2ccccc2)nc1CCc1cc2ncccc2c2cc(C(F)(F)F)nn12` came in with a half-inhibitory concentration (IC50) of 190 nM. The inhibition in series [2] was -3%; in [3] it was 13%; in series [4], 28%; in series [5], 44%; in series [6], 33%; in series [7], 41%. The inhibition in series [8] was found to be 31%; in series [9] it was 8%; in [10], 101%; in series [11] it was 25%. Further, the “Papp A-B” value in the series with MDCK worked out at 3.1.

For the molecule `COCc1cc2c3cccnc3cc(CCc3nc(-c4ccccc4)cn3C)n2n1`, the midpoint of inhibition in series [1], the IC50, lay at 42 nM. Also, the inhibition in series [2] was determined as 7%; in series [3], 69%; in [4], 51%; in series [5], 58%; in series [6] it was 38%; in series [7], 47%. Moreover, the inhibition in series [8] came to 29%; in series [9], 15%; in series [10], 106%; in series [11], 70%. Besides, the “Papp A-B” value with MDCK is 17.8.

(Values after ChEMBL document CHEMBL3352060, “Synthesis and SAR study of novel tricyclic pyrazoles as potent phosphodiesterase 10A inhibitors” (Eur J Med Chem, 2014).)
